96 compounds from ChEMBL document CHEMBL4513216, “Probing the Open Global Health Chemical Diversity Library for Multistage-Active Starting Points for Next-Generation Antimalarials” (ACS Infect Dis, 2020) can be followed below.

Molecules are shown by their SMILES.

This series in a line: Toxicity liver stage against HepG2, at 10uM. Further details: test concentration 10 uM, cell line HepG2-A16-CD81EGFP. Conditions: human, HepG2-A16-CD81EGFP cells; read-out: INHIBITION
Format: cell-based. A digest of the protocol: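 Uninfected HepG2-A16-CD81EGFP cells, 3 × 10^3 per well, 1536-well, plated on prespotted compound at 10 μM final, parasite-free screening media added to match infected plates; puromycin 10 μM positive, DMSO 0.5% negative; run in parallel with 48 h PbLuc assay at 37 °C, 5% CO2; viability by CellTiter-Glo luminescence, normalized to controls.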
Regarding `COc1ccc(CN2CCOC[C@H]2c2nc(-c3ccncc3)c[nH]2)cc1`, the cytotoxicity at 10 µM was -0.588%.

As to `O=C(CN1C(=O)CCC1=O)N1CCC(S(=O)(=O)Cc2ccco2)CC1`, the cytotoxicity at 10 µM came to 3.79%.

`CCOCC(=O)NCC1Cn2nnc(-c3cccc(F)c3)c2CO1` (stereo unspecified): the cytotoxicity at 10 µM is -1.29%.

In the case of `O=C(NCC1CC1)C1=NOC2(CCN(Cc3ccsc3)C2)C1` (stereo unspecified), the cytotoxicity at 10 µM is 1.47%.

With `Cn1cc(CN2CC[C@H]3OCC[C@@H](C(=O)Nc4cnccn4)[C@@H]3C2)cn1`, the cytotoxicity at 10 µM was found to be 4.12%.

On to `Cc1ccc(S(=O)(=O)NC2CNC(=O)C2)cc1C` (stereo unspecified), for which the cytotoxicity at 10 µM was -21.1%.

As for `COc1ccc(C)cc1NC(=O)Nc1cnc(N2CCN(C)CC2)nc1`, the cytotoxicity at 10 µM amounted to 5.06%.

Consider `O=C1CCSCC(C(=O)N2CCCC2)N1` (stereo unspecified), for which the cytotoxicity at 10 µM was -9.83%.

Turning to `O=C1CCSCC(C(=O)N2CCN(C3CCCCC3)CC2)N1` (stereo unspecified), the cytotoxicity at 10 µM is -18.7%.

As for `O=C(c1ccsc1)N1CCc2c(CNc3ncccn3)n[nH]c2C1`, the cytotoxicity at 10 µM was -16.7%.

With `CC(C)C(NC(=O)c1cnc(N2CCOCC2)nc1)c1cccs1` (stereo unspecified), the cytotoxicity at 10 µM came out at 9.71%.

Regarding `COCCN1CCN(c2nc(O)cc(Cc3ccccc3F)n2)CC1`, the cytotoxicity at 10 µM was -4.52%.

Consider `c1cc(-c2cnc(C3CCNCC3)cn2)n[nH]1`, for which the cytotoxicity at 10 µM is -2.78%.

`c1cc(-c2nnc(C3CCCN(CC4CCCCC4)C3)o2)ccn1` (stereo unspecified): the cytotoxicity at 10 µM is -12.1%.

As to `Cc1nn(C)cc1CN1CCc2c(nc(-c3ccccn3)[nH]c2=O)C1`, the cytotoxicity at 10 µM is -32.1%.

As for `Cc1cc(C)cc(-c2cccc(CC3(C(=O)O)CCOCC3)c2)c1`, the cytotoxicity at 10 µM is -4.04%.

As to `Cc1noc(C)c1CN1CCCCC1c1nc(-c2ccccc2)no1` (stereo unspecified), the cytotoxicity at 10 µM was -44%.

For `Cc1ccc(-c2nc(CC(=O)NCC3CCCN(C(C)C)C3)cs2)o1` (stereo unspecified), the cytotoxicity at 10 µM is -53.2%.

`NC(=O)CSCC(=O)NC1(c2cccc(Cl)c2)CC1`: the cytotoxicity at 10 µM was -16.4%.

For the compound `N#CC1(NC(=O)COc2cc(Cl)cc(Cl)c2)CCSC1` (stereo unspecified), the cytotoxicity at 10 µM worked out at 7.95%.

As for `O=C(Nc1cc(C(F)(F)F)c[nH]c1=O)C1CCCN1` (stereo unspecified), the cytotoxicity at 10 µM was -7.33%.

As to `COC(=O)CC1CCCCN1CC(=O)NCCc1ccc(F)cc1` (stereo unspecified), the cytotoxicity at 10 µM was -8.61%.

On to `COc1ccc(OCc2nc3cc4c(cc3c(=O)o2)OCCCO4)cc1`, for which the cytotoxicity at 10 µM was 5.73%.

With `CC(C)c1noc(CCCC(=O)N2CCN(C)CC2c2ccccc2)n1` (stereo unspecified), the cytotoxicity at 10 µM was -2.89%.

For `Cc1ccnc(C(NC(=O)c2oc(C)nc2C)C2CC2)n1` (stereo unspecified), the cytotoxicity at 10 µM was -0.392%.

Take `Cc1nn(C)c(C)c1OCC(=O)NCc1cccc(C(=O)O)c1`: the cytotoxicity at 10 µM is -3.83%.

Regarding `O=c1oc(-c2ccccc2)nn1CN1CCC(N2CCCCC2)CC1`, the cytotoxicity at 10 µM is 6.64%.

Consider `CCN(Cc1ccccc1)C(=O)CN1CCCCC1Cn1cncn1` (stereo unspecified), for which the cytotoxicity at 10 µM was 7.15%.

Turning to `Cc1ccc(C(=O)N(C)Cc2ccc(Br)o2)c(=O)[nH]1`, the cytotoxicity at 10 µM was 8.6%.

`CC(CN1CCCC1=O)NC(=O)c1cc(Cl)c2c(c1)OCO2` (stereo unspecified): the cytotoxicity at 10 µM is -10.4%.

For the compound `CC(C)c1cnc(CN(C)C2CCN(CCS(C)(=O)=O)C2)o1` (stereo unspecified), the cytotoxicity at 10 µM was determined as 0.528%.

As for `O=C(c1ccc(=O)[nH]n1)N1CCc2ccccc21`, the cytotoxicity at 10 µM was determined as 37.9%.

With `COc1c(C(=O)N2CCOC(c3cccs3)C2)c(C)nn1C` (stereo unspecified), the cytotoxicity at 10 µM was -0.43%.

`CCN(c1cccc(F)c1)S(=O)(=O)c1cc(C(=O)O)cc2c1CCC2`: the cytotoxicity at 10 µM is 10.5%.

Consider `CC(Cc1ccco1)NC(=O)CCn1cccn1` (stereo unspecified), for which the cytotoxicity at 10 µM was -6.19%.

With `Cc1cccc(C2CCCCN2C(=O)CCCS(C)(=O)=O)c1C` (stereo unspecified), the cytotoxicity at 10 µM was 4.96%.

As to `CC(CNC(=O)C1(c2ccc(F)cc2)CC1)CN1CCCC1=O` (stereo unspecified), the cytotoxicity at 10 µM is -8.26%.

On to `Cc1cc(N2CCC(NC(=O)CCc3ccco3)CC2)nc(C)n1`, for which the cytotoxicity at 10 µM is -14.3%.

As to `CC(CC#N)N(C)Cc1ccccc1Cl` (stereo unspecified), the cytotoxicity at 10 µM is -8.67%.

In the case of `CC(C)OCCC(=O)Nc1cc(C(=O)N(C)C(C)C)ccc1Cl`, the cytotoxicity at 10 µM was -3.79%.

For the compound `CC(=O)N(Cc1ccc(NCc2cnn(C(C)(C)C)c2)cc1)C(C)C`, the cytotoxicity at 10 µM was -3.44%.

In the case of `CCc1cnccc1C(=O)NC1CCN(C(=O)C2CCCCC2)CC1`, the cytotoxicity at 10 µM turned out to be 3.51%.

As for `Cc1nnc(CN2CCCC2c2ccc(C(C)(C)C)cc2)o1` (stereo unspecified), the cytotoxicity at 10 µM is -8.48%.

For `Cc1cccc2c1C(=O)NC1(CCOCC1)N2`, the cytotoxicity at 10 µM was -42.3%.

Turning to `COCC(=O)NC1(c2cccc(C(F)(F)F)c2)CCC1`, the cytotoxicity at 10 µM was -50%.

As for `CCc1nnsc1C(=O)N(C)Cc1ccc(Br)o1`, the cytotoxicity at 10 µM is -48.8%.

For `CCS(=O)(=O)NCCCNC(=O)N(C)C(C)c1ccccn1` (stereo unspecified), the cytotoxicity at 10 µM was 7.31%.

For `FC(F)(F)c1cccc(C2(CNCc3ccncc3)CCOCC2)c1`, the cytotoxicity at 10 µM is -6.98%.

On to `O=C(c1cccc(NCCO)c1)N1CCOCC1`, for which the cytotoxicity at 10 µM is -11%.

With `Cc1noc(Cl)c1CCC(=O)N1CCCCC1Cn1cccn1` (stereo unspecified), the cytotoxicity at 10 µM is -12.6%.

For the compound `Cc1noc([C@]23COC[C@H]2CN(C(=O)Cc2ccsc2)C3)n1`, the cytotoxicity at 10 µM was -95.9%.

With `CCOCC(=O)N1CCC2(CC1)CC(c1ccccc1)CO2` (stereo unspecified), the cytotoxicity at 10 µM is -113%.

With `O=C(Cc1ccco1)N1C[C@H]2CCC[C@@]2(COCc2cccnc2)C1`, the cytotoxicity at 10 µM was -115%.

Turning to `OCC1CCCCN1CCn1ccnc1-c1nc2ccccc2[nH]1` (stereo unspecified), the cytotoxicity at 10 µM worked out at 8.89%.

As for `Cc1cccc2sc(NC(=O)CN3CCCC4(CC3)CNC(=O)O4)nc12` (stereo unspecified), the cytotoxicity at 10 µM is -4.26%.

With `Fc1ccc(CC2CCN(Cc3nccs3)CC2)cc1`, the cytotoxicity at 10 µM was -2.87%.

Regarding `CCc1cc(C(C)Nc2nc(-c3cccnc3)nc3c2CNC3)on1` (stereo unspecified), the cytotoxicity at 10 µM came out at 16.9%.

Regarding `Cc1c[nH]c(CN2CCCCC2CCN(C)C)c(C)c1=O` (stereo unspecified), the cytotoxicity at 10 µM is -2.97%.

As to `CN(CCCc1cnn(C)c1)C(=O)C1CCN(C(=O)C2CCC2)CC1`, the cytotoxicity at 10 µM is -11.6%.

Turning to `O=C(O)[C@@]12CN(c3cnccn3)C[C@@H]1CN(C1CCCC1)C2`, the cytotoxicity at 10 µM is -10.3%.

On to `CN(Cc1cccnc1)c1nccc(N2CCN[C@H]3CS(=O)(=O)C[C@H]32)n1`, for which the cytotoxicity at 10 µM was 5.82%.

For the compound `C[C@@H]1CN(S(=O)(=O)N2CCCC2)CC[C@@]1(O)C1CCOCC1`, the cytotoxicity at 10 µM was 4.49%.

On to `O=C(Cn1nnc(-c2ccc(F)cc2)n1)N1CCOCC(O)C1` (stereo unspecified), for which the cytotoxicity at 10 µM amounted to 10.9%.

Turning to `CC(C)=CCN1CCC2(CC1)CC(=O)N(Cc1cc(F)cc(F)c1)C2`, the cytotoxicity at 10 µM worked out at 0.308%.

On to `CC(=O)N[C@H]1CCN(c2nc(C)nc3c2c(C)nn3C)C1`, for which the cytotoxicity at 10 µM is 4.61%.

For the compound `CC(C)CC(O)C1CCN(Cc2cnc(-c3cccs3)nc2)CC1` (stereo unspecified), the cytotoxicity at 10 µM was -3.18%.

Take `CN1CCc2[nH]cnc2C12CCN(Cc1ccc(S(C)(=O)=O)cc1)CC2`: the cytotoxicity at 10 µM was -3.72%.

For `CC(C)c1cc(C(=O)N2C[C@@H](C)[C@](O)(C3CC3)C2)[nH]n1`, the cytotoxicity at 10 µM came to 16.3%.

Take `CNc1cc(C)nc(N2C[C@@H](C(=O)O)[C@H](C3CC3)C2)n1`: the cytotoxicity at 10 µM was -0.147%.

As for `Cn1nc(C2CN(C(=O)c3cscn3)C2)c2nccnc21`, the cytotoxicity at 10 µM amounted to 2.21%.

As for `Cc1nccc(CN2CC[C@H](Oc3cccc(F)c3)[C@@](C)(O)C2)n1`, the cytotoxicity at 10 µM was found to be 2.84%.

Regarding `COc1c(C2CCCN2C(=O)c2cscn2)c(C)nn1C` (stereo unspecified), the cytotoxicity at 10 µM came to 5.77%.

In the case of `COCCc1noc(CN2CCCC2Cn2cccn2)n1` (stereo unspecified), the cytotoxicity at 10 µM was -0.206%.

Turning to `COc1ccc(-n2ccc(C(=O)NCCN3CCC(C)CC3)n2)cc1`, the cytotoxicity at 10 µM was -6.48%.

As to `Cc1cc(C[S+]([O-])CC(=O)NCc2ccccc2)no1` (stereo unspecified), the cytotoxicity at 10 µM is -2.13%.

With `Cc1nc(C)n(CC2CCCCN2Cc2nc3ccccc3o2)n1` (stereo unspecified), the cytotoxicity at 10 µM is -6.8%.

As for `Cc1cc(NC(=O)CN2CCCC2Cn2nc(C)nc2C)n(C)n1` (stereo unspecified), the cytotoxicity at 10 µM was -2.49%.

For the compound `CCCNC(=O)C(C)N1CCC(C(=O)Nc2cnn(CC)c2)CC1` (stereo unspecified), the cytotoxicity at 10 µM was -5.36%.

Consider `c1sc(C2CCCCC2)nc1CN1CCn2c(nnc2C2CC2)C1`, for which the cytotoxicity at 10 µM is -6.61%.

On to `COCCCC(=O)NS(=O)(=O)c1ccc2c(c1)OCCCO2`, for which the cytotoxicity at 10 µM is -2.77%.

As for `Cc1nccn1C1CCCN(C(=O)c2ccc3c(c2)nnn3C)C1` (stereo unspecified), the cytotoxicity at 10 µM was -7.89%.

On to `Cc1nnc(NCc2cccnc2N(C)C)c(C#N)c1C`, for which the cytotoxicity at 10 µM was -4.94%.

For `Cc1ncc2c(n1)CCN(Cc1nc3ccccc3o1)C2`, the cytotoxicity at 10 µM was 1.66%.

`Cc1cnn(CC2CCCN2c2nn3cc(C)nc3s2)c1` (stereo unspecified): the cytotoxicity at 10 µM is -2.84%.

In the case of `Cc1ccc(OCCCNC(=O)NC(C)c2nncn2C)cc1` (stereo unspecified), the cytotoxicity at 10 µM was -3.83%.

Consider `Fc1cnc(N2CCO[C@H]3[C@H](OCC4CCOCC4)CC[C@@H]32)nc1`, for which the cytotoxicity at 10 µM stood at 10.7%.

Take `Cc1cc(-c2cnn(CCNC(=O)c3cccnc3)c2C2CC2)on1`: the cytotoxicity at 10 µM worked out at 0.565%.

On to `c1ccc(NCc2cn3c(n2)CN(Cc2cccnc2)CC3)nc1`, for which the cytotoxicity at 10 µM worked out at 1.52%.

Consider `O=C(CCC1CCCC1)NCCn1nc(C2CCNC2)c2cccnc21` (stereo unspecified), for which the cytotoxicity at 10 µM was -2.83%.

`Cc1nc(N2CCOCC2)nc2c1CCN(Cc1nccn1C)CC2`: the cytotoxicity at 10 µM was -125%.

As to `O=C(N1CCOCC1)[C@@]12CCO[C@@H]1CCN(C1CCOCC1)C2`, the cytotoxicity at 10 µM amounted to 5.83%.

On to `CC(C)N1CCO[C@H]2CN(C(=O)c3ccoc3)C[C@H]21`, for which the cytotoxicity at 10 µM was -0.207%.

With `CS(=O)(=O)N1CC[C@H]2OCC[C@@]2(C(=O)NCCc2ccccn2)C1`, the cytotoxicity at 10 µM is -101%.

Consider `CS(=O)(=O)NC[C@]12COC[C@H]1CN(Cc1ccc3c(c1)OCO3)C2`, for which the cytotoxicity at 10 µM is -106%.

`CC(C)N(C)Cc1ncn2c1CN(S(=O)(=O)c1cccs1)CCC2`: the cytotoxicity at 10 µM came to 3.62%.

Consider `O=C(c1ccccn1)N1Cc2nccn2CC(CN2CCOCC2)C1` (stereo unspecified), for which the cytotoxicity at 10 µM amounted to 2.16%.
